From ChEMBL document CHEMBL4325921, “Potent Triazolopyridine Myeloperoxidase Inhibitors” (ACS Med Chem Lett, 2018)
Blank lines part the entries; values can stand above or below the molecule they belong to. Calls of active or inactive are those of the source. The rule behind the calls is not given here.

How the values were obtained:
Mus musculus [1] = assay: (§1) In vivo inhibition of PMA-stimulated MPO in human MPO transgenic mouse model of acute inflammation assessed as reduction in hypochlorous acid production in blood at 10 mg/kg, po administered 20 mins prior to PMA stimulation and measured after 2 mins by luminol chemiluminescence assay relative to control; assay type: functional
Summary of the method: (§2)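 Mice were dosed with test compound, then given PMA 20 minutes later to stimulate MPO through neutrophil degranulation. After 2 minutes, blood samples were treated with luminol. Chemiluminescence was read as MPO-dependent hypochlorous acid production.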

[2] = Cmax in mouse at 3 mg/kg, po; assay type: ADME, organism-based; design: dose 3 mg/kg, route oral; conditions: in vivo
[3] = Protein binding in human plasma; assay type: ADME, cell-free; conditions: read-out: PPB (converted)
Mus musculus [4] = assay: In vivo inhibition of […] in mouse model of acute inflammation at 10 to 30 mg/kg, po; assay type: functional, organism-based
Mus musculus [5] = assay: In vivo inhibition of PMA-stimulated MPO in human MPO transgenic mouse model of acute inflammation assessed as reduction in hypochlorous acid production in blood administered orally 20 mins prior to PMA stimulation and measured after 2 mins by luminol chemiluminescence assay; assay type: functional, organism-based; summary of the method: as §2
Myeloperoxidase [6] = target: T1, Myeloperoxidase (Homo sapiens, UniProt P05164); assay: Inhibition of human PMN leukocytes MPO chlorination activity using H2O2 as substrate preincubated for 10 mins followed by H2O2 addition and measured for 15 mins in presence of NaCl by aminophenyl fluorescein based assay
T1 sequence (P05164 whole entry): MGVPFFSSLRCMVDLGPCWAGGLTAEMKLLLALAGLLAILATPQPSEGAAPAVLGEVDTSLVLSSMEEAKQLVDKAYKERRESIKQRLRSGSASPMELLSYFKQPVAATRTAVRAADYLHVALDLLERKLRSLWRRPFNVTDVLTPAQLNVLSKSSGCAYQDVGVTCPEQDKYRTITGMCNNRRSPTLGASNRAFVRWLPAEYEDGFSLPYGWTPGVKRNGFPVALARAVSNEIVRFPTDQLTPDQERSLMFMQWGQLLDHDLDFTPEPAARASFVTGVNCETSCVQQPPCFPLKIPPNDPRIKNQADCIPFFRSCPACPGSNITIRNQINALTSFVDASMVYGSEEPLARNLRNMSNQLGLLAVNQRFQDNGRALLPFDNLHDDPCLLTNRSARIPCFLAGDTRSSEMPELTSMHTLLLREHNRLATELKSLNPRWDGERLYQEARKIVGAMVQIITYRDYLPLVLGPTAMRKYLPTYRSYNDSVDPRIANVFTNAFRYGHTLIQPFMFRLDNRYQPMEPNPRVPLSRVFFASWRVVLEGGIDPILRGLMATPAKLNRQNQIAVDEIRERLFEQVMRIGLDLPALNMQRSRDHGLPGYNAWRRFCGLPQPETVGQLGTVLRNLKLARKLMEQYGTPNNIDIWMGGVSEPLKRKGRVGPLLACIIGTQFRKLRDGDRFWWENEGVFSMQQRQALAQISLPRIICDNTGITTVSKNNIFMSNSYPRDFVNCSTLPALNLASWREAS

Thyroid peroxidase = target: T2, Thyroid peroxidase (Homo sapiens, UniProt P07202); assay: Inhibition of human TPO assessed as reduction in H2O2 catalyzed 3,5-iodo tyrosine formation from 3-iodotyrosine and potassium iodide preincubated for 10 mins followed by tyrosine/potassium bromide/H2O2 addition measured after 15 mins
T2 sequence (P07202 whole entry): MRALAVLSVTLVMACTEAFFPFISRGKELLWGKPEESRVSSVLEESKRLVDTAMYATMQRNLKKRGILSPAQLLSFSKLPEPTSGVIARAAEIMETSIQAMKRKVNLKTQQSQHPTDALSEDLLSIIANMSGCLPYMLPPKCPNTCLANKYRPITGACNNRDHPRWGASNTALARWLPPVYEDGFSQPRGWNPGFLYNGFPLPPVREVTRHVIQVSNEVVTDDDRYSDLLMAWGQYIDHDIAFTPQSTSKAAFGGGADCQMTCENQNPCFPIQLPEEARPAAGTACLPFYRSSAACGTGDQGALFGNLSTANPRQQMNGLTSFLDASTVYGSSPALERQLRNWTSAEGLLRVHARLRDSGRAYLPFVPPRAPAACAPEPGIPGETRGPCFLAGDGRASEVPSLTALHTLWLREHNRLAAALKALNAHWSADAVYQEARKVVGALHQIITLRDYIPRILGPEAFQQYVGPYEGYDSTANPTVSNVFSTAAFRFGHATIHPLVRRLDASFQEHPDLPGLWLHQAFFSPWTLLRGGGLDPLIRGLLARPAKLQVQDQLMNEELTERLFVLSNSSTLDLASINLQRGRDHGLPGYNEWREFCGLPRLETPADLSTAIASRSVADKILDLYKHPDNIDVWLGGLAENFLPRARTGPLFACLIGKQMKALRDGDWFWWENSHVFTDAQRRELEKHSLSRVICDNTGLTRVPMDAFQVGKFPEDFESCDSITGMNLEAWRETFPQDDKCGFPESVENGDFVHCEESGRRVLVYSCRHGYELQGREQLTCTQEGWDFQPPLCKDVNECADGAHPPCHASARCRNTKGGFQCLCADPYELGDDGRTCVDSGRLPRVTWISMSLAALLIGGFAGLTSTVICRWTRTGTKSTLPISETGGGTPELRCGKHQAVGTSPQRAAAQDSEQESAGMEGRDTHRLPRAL

[7] = Protein binding in mouse plasma; assay type: ADME, cell-free; conditions: read-out: PPB (converted)
[8] = Plasma concentration in human MPO transgenic mouse model of PMA-induced acute inflammation at 10 mg/kg, po; assay type: ADME, organism-based; conditions: in vivo
Myeloperoxidase [9] = target: T1, Myeloperoxidase; assay: Inhibition of human PMN leukocytes MPO peroxidation activity using H2O2 as substrate preincubated for 10 mins followed by H2O2 addition and measured for 15 mins by amplex red reagent based assay
Eosinophil peroxidase = target: T3, Eosinophil peroxidase (Homo sapiens, UniProt P11678); assay: Inhibition of human EPX bromination activity assessed as reduction in H2O2 catalyzed 3-bromo tyrosine formation from tyrosine and potassium bromide preincubated for 10 mins followed by tyrosine/potassium bromide/H2O2 addition measured after 15 mins by RP-UPLC analysis
T3 sequence (P11678 whole entry): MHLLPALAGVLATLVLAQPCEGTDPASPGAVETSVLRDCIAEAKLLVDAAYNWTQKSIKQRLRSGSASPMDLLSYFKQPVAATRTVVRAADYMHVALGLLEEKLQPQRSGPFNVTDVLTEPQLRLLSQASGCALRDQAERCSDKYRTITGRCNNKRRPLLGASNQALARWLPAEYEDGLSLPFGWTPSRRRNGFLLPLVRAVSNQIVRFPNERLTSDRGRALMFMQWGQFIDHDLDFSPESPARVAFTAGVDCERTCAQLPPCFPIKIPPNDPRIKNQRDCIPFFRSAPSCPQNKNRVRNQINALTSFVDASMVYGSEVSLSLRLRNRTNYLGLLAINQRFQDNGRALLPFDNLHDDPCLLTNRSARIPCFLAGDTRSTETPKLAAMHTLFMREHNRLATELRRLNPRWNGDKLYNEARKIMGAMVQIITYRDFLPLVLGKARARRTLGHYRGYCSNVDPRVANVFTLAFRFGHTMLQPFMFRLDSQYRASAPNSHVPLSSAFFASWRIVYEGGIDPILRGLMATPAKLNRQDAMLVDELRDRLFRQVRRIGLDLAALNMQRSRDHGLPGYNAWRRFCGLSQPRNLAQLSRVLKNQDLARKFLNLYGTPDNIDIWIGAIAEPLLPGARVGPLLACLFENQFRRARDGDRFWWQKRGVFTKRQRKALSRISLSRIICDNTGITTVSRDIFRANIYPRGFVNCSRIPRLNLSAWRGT

Lactoperoxidase = Lactoperoxidase (Homo sapiens, UniProt P22079); assay: Inhibition of human LPO assessed as reduction in H2O2 catalyzed 3,5-iodo tyrosine formation from 3-iodotyrosine and potassium iodide preincubated for 10 mins followed by tyrosine/potassium bromide/H2O2 addition measured after 15 mins
[10] = AUC in mouse at 3 mg/kg, po after 8 hrs; assay type: ADME, organism-based; design: dose 3 mg/kg, time < 8 hr, route oral; conditions: in vivo
[11] = Plasma concentration in human MPO transgenic mouse model of PMA-induced acute inflammation at 30 mg/kg, po; assay type: ADME, organism-based; conditions: in vivo
Mus musculus [12] = assay: as §1, with “30” for “10”; assay type: functional; summary of the method: as §2
[13] = target: T4, Methylated-DNA--protein-cysteine methyltransferase (Homo sapiens, UniProt P16455); assay: Inhibition of recombinant human N-terminal His-tagged MGMT (1 to 207 residues) expressed in Escherichia coli using O-6-benzylguanine as substrate after 30 mins by LC-MS analysis; conditions: 0.5 h
T4 sequence (P16455 whole entry): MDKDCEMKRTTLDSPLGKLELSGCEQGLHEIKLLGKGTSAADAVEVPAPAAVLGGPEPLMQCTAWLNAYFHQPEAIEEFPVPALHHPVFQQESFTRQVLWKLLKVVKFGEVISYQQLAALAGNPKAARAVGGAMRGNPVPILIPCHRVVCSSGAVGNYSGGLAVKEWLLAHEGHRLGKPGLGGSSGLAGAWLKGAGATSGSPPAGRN

[14] = Half life in pH 1 solution; assay type: physicochemical
Cytochrome P450 3A4 = Cytochrome P450 3A4 (Homo sapiens, UniProt P08684); assay: Inhibition of CYP3A4 (unknown origin); assay type: ADME
Sequence of Cytochrome P450 3A4 (P08684 whole entry): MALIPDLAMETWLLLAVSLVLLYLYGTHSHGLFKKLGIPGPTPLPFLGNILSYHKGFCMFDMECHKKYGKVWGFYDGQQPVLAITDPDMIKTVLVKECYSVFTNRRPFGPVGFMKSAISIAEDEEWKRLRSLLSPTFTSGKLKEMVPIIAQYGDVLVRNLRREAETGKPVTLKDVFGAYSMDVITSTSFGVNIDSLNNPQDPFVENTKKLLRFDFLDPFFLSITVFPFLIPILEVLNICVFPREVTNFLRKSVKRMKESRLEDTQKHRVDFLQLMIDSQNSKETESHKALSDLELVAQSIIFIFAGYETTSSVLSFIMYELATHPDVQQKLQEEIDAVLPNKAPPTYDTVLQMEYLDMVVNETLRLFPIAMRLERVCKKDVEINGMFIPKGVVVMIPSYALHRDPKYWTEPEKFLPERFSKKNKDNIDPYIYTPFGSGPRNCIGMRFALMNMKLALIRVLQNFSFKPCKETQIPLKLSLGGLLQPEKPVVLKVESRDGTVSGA

Sequence of Lactoperoxidase (P22079 whole entry): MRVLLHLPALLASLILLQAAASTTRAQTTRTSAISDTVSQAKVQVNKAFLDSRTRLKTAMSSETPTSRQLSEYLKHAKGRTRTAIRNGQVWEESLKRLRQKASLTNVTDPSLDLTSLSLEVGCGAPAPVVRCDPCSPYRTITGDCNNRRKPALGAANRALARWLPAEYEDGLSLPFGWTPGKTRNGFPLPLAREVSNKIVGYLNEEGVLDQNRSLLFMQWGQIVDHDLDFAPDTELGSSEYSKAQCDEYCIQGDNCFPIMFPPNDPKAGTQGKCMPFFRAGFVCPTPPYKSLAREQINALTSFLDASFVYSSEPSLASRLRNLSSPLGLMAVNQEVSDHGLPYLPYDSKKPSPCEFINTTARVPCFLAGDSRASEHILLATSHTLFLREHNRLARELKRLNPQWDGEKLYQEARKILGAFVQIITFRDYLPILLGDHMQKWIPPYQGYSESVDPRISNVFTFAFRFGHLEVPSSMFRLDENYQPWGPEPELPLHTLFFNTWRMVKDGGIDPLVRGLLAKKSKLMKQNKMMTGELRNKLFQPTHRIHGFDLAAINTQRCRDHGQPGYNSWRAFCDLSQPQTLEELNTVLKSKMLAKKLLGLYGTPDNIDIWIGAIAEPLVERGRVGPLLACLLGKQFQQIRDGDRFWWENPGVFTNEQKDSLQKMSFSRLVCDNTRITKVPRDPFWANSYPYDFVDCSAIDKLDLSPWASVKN

SMILES: Nc1cc(SCc2ccccc2F)c2nn[nH]c2n1
inhibition in vivo at 10 mg/kg (Mus musculus [1]): 50% | Cmax [2]: 17 µM | fraction unbound [3]: 0.02 | inhibition (Mus musculus [4]): Active | inhibition (Mus musculus [5]): Dose-dependent effect | IC50 (Myeloperoxidase [6]): 6.8 nM | IC50 (Thyroid peroxidase): 4000 nM | fraction unbound [7]: 0.192 | concentration [8]: 21 µM | IC50 (Myeloperoxidase [9]): 8.7 nM | IC50 (Eosinophil peroxidase): 22 nM | IC50 (Lactoperoxidase): > 8000 nM | AUC at 8 h [10]: 18 µM·h | concentration [11]: 70 µM | inhibition in vivo at 30 mg/kg (Mus musculus [12]): 74%

SMILES: Nc1cc(OCc2cccc(-c3cccc(F)c3)c2)c2nn[nH]c2n1
IC50 (Myeloperoxidase [9]): 21 nM

SMILES: Nc1cc(OCc2cccc(-c3ccccc3F)c2)c2nn[nH]c2n1
IC50 (Myeloperoxidase [9]): 160 nM

SMILES: Nc1cc(SCc2c(Cl)cccc2Cl)c2nn[nH]c2n1
IC50 (Myeloperoxidase [9]): 4.6 nM

SMILES: CS(=O)(=O)c1ccccc1COc1cc(N)nc2[nH]nnc12
IC50 (Myeloperoxidase [9]): 720 nM

SMILES: Cn1cc(-c2cccc(COc3cc(N)nc4[nH]nnc34)c2)cn1
IC50 (Myeloperoxidase [9]): 78 nM

SMILES: Nc1cc(OCc2ccccc2F)c2nn[nH]c2n1
IC50 (Myeloperoxidase [9]): 30 nM

SMILES: Nc1cc(OCc2cccc(Cl)c2)c2nn[nH]c2n1
IC50 (Myeloperoxidase [9]): 21 nM

SMILES: Cc1c(COc2cc(N)nc3[nH]nnc23)cccc1-c1ccn(C)n1
IC50 (Cytochrome P450 3A4): 1500 nM | IC50 (Myeloperoxidase [9]): 26 nM

SMILES: Nc1cc(SCc2nn(-c3ccccc3)nc2C(F)F)c2nn[nH]c2n1
IC50 (Myeloperoxidase [9]): 8.5 nM

SMILES: Nc1cc(OCc2nn(-c3ccccc3)nc2CO)c2nn[nH]c2n1
IC50 (Myeloperoxidase [9]): 250 nM

SMILES: Cn1ccc(-c2cccc(COc3cc(N)nc4[nH]nnc34)c2)n1
IC50 (Myeloperoxidase [9]): 21 nM

SMILES: Nc1nc(OCc2ccccc2)c2[nH]nnc2n1
Cmax [2]: 31 µM | fraction unbound [3]: 0.006 | IC50 (Myeloperoxidase [6]): 110 to 190 nM | IC50 (Thyroid peroxidase): 42000 nM | fraction unbound [7]: 0.127 | IC50 (Eosinophil peroxidase): 17 nM | IC50 (Lactoperoxidase): > 100000 nM | inhibition (INH) [13]: Active | AUC at 8 h [10]: 22 µM·h | half-life [14]: 2.8 h

Results, then the molecule that gave them:

IC50 (Myeloperoxidase [6]): 50 nM | IC50 (Myeloperoxidase [9]): 36 nM | inhibition (INH) [13]: Active | AUC at 8 h [10]: 11 µM·h | half-life [14]: > 100 h
SMILES: Nc1cc(OCc2ccccc2)c2nn[nH]c2n1

IC50 (Myeloperoxidase [9]): 6.7 nM
SMILES: Nc1cc(OCc2c(Cl)cccc2Cl)c2nn[nH]c2n1

IC50 (Cytochrome P450 3A4): 60 nM | IC50 (Myeloperoxidase [9]): 24 nM
SMILES: Nc1cc(OCc2cc(-c3cccc(F)c3)ccc2Cl)c2nn[nH]c2n1

IC50 (Myeloperoxidase [9]): 400 nM
SMILES: Nc1cc(OCc2cn(-c3ccccc3)nn2)c2nn[nH]c2n1

IC50 (Myeloperoxidase [9]): 26 nM
SMILES: Nc1cc(OCc2ccccc2-n2cccn2)c2nn[nH]c2n1

IC50 (Myeloperoxidase [9]): 290 nM
SMILES: Nc1cc(OCc2ncc(-c3ccccc3)o2)c2nn[nH]c2n1

IC50 (Myeloperoxidase [9]): 26 nM
SMILES: Nc1cc(OCc2ccccc2Cl)c2nn[nH]c2n1

IC50 (Myeloperoxidase [9]): 26 nM
SMILES: Nc1cc(OCc2ccc(Cl)cc2)c2nn[nH]c2n1

IC50 (Myeloperoxidase [9]): 23 nM
SMILES: Cc1c(COc2cc(N)nc3[nH]nnc23)cccc1-c1cccc(F)c1

IC50 (Cytochrome P450 3A4): 370 nM | IC50 (Myeloperoxidase [9]): 27 nM
SMILES: Cc1nn(-c2ccccc2)nc1COc1cc(N)nc2[nH]nnc12

IC50 (Myeloperoxidase [9]): 12 nM
SMILES: Nc1cc(OCc2nn(-c3ccccc3)nc2C(F)F)c2nn[nH]c2n1
